In ChEMBL document CHEMBL1138298, “Synthesis and evaluation of 7H-8,9-dihydropyrano[2,3-c]imidazo[1,2-a]pyridines as potassium-competitive acid blockers” (J Med Chem, 2007):
Calls of active or inactive are those of the source. No cut-off for these calls is given here.

Columns and labels:
Gastric gland = assay: Inhibition of acid secretion in rabbit intact gastric glands assessed as […] accumulation; assay type: functional, tissue-based; settings: Oryctolagus cuniculus
How it was run: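 Isolated gastric glands in Krebs-Henseleit with 2 mg/mL rabbit serum albumin and 2 mg/mL glucose. Incubated 30 min at 37 °C, shaking, with 0.125 µM 14C-aminopyrine at pH 7.4, stimulated by 1 mM dibutyryl cAMP, inhibitor 3 nM-100 µM. Stopped by centrifugation. Accumulation taken from pellet/supernatant radioactivity ratio. IC50 from fitted inhibition equation.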

Rattus norvegicus [1] = assay: Inhibition of pentagastrin-stimulated acid secretion in intraduodenally dosed perfused Ghosh Schild rat stomach; assay type: functional; settings: intraduodenal
How it was run: (§1)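 Anaesthetised rat with perfused stomach: 37 °C saline at 0.5 mL/min. Effluent titrated to pH 7 with 0.01 N NaOH in 15-min fractions. Secretion driven by continuous iv pentagastrin, 1 µg/kg (1.65 mL/h). Compound given intraduodenally in 2.5 mL/kg volume 60 min after infusion start. Body temperature held at 37.8-38 °C.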

Rattus norvegicus [2] = assay: Inhibition of pentagastrin-stimulated acid secretion in perfused Ghosh Schild rat stomach at 3 umol/kg, intraduodenal; assay type: functional; set-up: scale not given: the % may be the effect or the level left; how it was run: as §1
[3] = Inhibition of H+/K+ ATPase in hog gastric mucosa; assay type: tissue-based, Sus scrofa
How it was run: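 Hog gastric mucosa H+/K+-ATPase (0.5-1 µg/100 µL, with nigericin 1:1) in 4 mM Pipes/8 mM Tris pH 7.4, 0.25 M sucrose, 1 mM MgCl2, stimulated by 1 mM KCl. Compound 1e-4 to 1e-9 M final from DMSO stocks. Started with 1 mM Na-ATP, 30 min room temperature. Phosphate read by malachite green at 680 nm after 15 min.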

Rattus norvegicus [4] = assay: Inhibition of pentagastrin-stimulated acid secretion in perfused Ghosh Schild rat stomach at 1 umol/kg, intraduodenal; assay type: functional; set-up: scale not given: the % may be the effect or the level left; how it was run: as §1
[5] = Dissociation constant, pKa of the compound; assay type: physicochemical
How it was run: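 Potentiometric cosolvent titration in 0.15 mol/L KCl, pH 2.0-11.0, 25 °C, methanol as cosolvent in varying portions; titrants 0.5 mol/L KOH and HCl.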

[6] = Distribution coefficient, log D of the compound; assay type: physicochemical; settings: octanol/water
How it was run: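 Distribution between 1-octanol and aqueous KCl measured by potentiometric titration over pH 2.0-11.0 at 25 °C.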

IC50 (Gastric gland) | pIC50 [3] | pKa [5] | logD [6] | Structure (SMILES) | ED50 (Rattus norvegicus [1]) | Activity (Rattus norvegicus [2]) | Activity (Gastric gland) | Activity (Rattus norvegicus [4])
1580 nM |  |  |  | Cc1nc2c3c(c(C(N)=O)cn2c1C)CC[C@@H](c1ccccc1)O3 | 1 µmol/kg |  |  | 
31600 nM | < 4 |  |  | Cc1nc2c3c(c(C(=O)N(C)C)cn2c1Br)CC[C@H](c1ccccc1)O3 |  | 38% |  | 
7940 nM | 5.8 |  |  | Cc1nc2c3c(c(C(=O)N(C)C)cn2c1CO)CC[C@@H](c1ccccc1)O3 | 5 µmol/kg |  |  | 
 | 4.2 |  |  | Cc1nc2c3c(c(C(=O)N(C)C)cn2c1CO)CC[C@H](c1ccccc1)O3 | > 6 µmol/kg |  | inactive | 
251 nM | 6.3 |  |  | Cc1ccccc1[C@@H]1CCc2c(C(=O)N(C)C)cn3c(C)c(C)nc3c2O1 | 0.4 µmol/kg |  |  | 
251 nM | 6.1 |  |  | Cc1ccccc1[C@H]1CCc2c(C(=O)N(C)C)cn3c(C)c(C)nc3c2O1 | 1.3 µmol/kg |  |  | 
 | 5.6 |  |  | CON(C)C(=O)c1cn2c(C)c(C)nc2c2c1CC[C@@H](c1ccccc1)O2 | 0.4 µmol/kg |  |  | 
398 nM | 5.3 |  |  | Cc1nc2c3c(c(C(=O)N(C)C)cn2c1C)CC[C@H](c1ccccc1F)O3 |  | 42% |  | 
200 nM | 6.4 |  |  | Cc1nc2c3c(c(C(=O)N4CCCC4)cn2c1C)CC[C@@H](c1ccccc1)O3 | 1 µmol/kg |  |  | 
1000 nM | 5.7 |  |  | Cc1nc2c3c(c(C(=O)N(C)C)cn2c1C)CC[C@H](c1ccc(F)cc1)O3 | 1.5 µmol/kg |  |  | 
158 nM | 6.5 |  |  | Cc1nc2c3c(c(C(=O)N(C)C)cn2c1C)CC[C@@H](c1ccc(F)cc1)O3 | 0.25 µmol/kg |  |  | 
6310 nM | 5 |  |  | Cc1nc2c3c(c(C(=O)N(C)C)cn2c1Br)CC[C@@H](c1ccccc1)O3 | 1.5 µmol/kg |  |  | 
1260 nM | 5.5 |  |  | CCc1c(C)nc2c3c(c(C(=O)N(C)C)cn12)CC[C@@H](c1ccccc1)O3 | 1.2 µmol/kg |  |  | 
79.4 nM | 6.3 |  |  | Cc1nc2c3c(c(C(=O)N(C)C)cn2c1C)CC[C@@H](c1ccccc1F)O3 | 0.2 µmol/kg |  |  | 
10000 nM | 4.4 |  |  | CCc1c(C)nc2c3c(c(C(=O)N(C)C)cn12)CC[C@H](c1ccccc1)O3 |  | 20% |  | 
100 nM | 5.7 |  |  | Cc1nc2c3c(c(C(=O)NC4CC4)cn2c1C)CC[C@@H](c1ccccc1)O3 | 0.25 µmol/kg |  |  | 
200 nM | 6.8 |  |  | Cc1nc2c3c(c(C(=O)N(C)C)cn2c1C)CC[C@@H](c1ccccc1)O3 | 0.22 µmol/kg |  |  | 
25100 nM |  |  |  | Cc1nc2c3c(c(C(N)=O)cn2c1C)CC[C@H](c1ccccc1)O3 |  | 30% |  | 
50.1 nM | 6.4 |  |  | Cc1nc2c3c(c(C(=O)N4CCC4)cn2c1C)CC[C@@H](c1ccccc1)O3 | 0.2 µmol/kg |  |  | 
 | < 4 |  |  | CC(=O)c1c(C)nc2c3c(c(C(=O)N(C)C)cn12)CC[C@@H](c1ccccc1)O3 | 0.1 µmol/kg |  | inactive | 
 | 4.5 |  |  | CON(C)C(=O)c1cn2c(C)c(C)nc2c2c1CC[C@H](c1ccccc1)O2 |  | 20% |  | 
2510 nM | 6 | 6.35 | 4.56 | CCOC(=O)c1cn2c(C)c(C)nc2c2c1CCC(c1ccccc1)O2 (racemic) |  |  |  | 34%
2000 nM | 5 | 6.7 | 3 | CCc1c(C)nc2c3c(c(C(=O)N(C)C)cn12)CCC(c1ccccc1)O3 (racemic) |  |  |  | 30%
 | 5 | 4.09 | 1.8 | Cc1nc2c3c(c(C(=O)N(C)C)cn2c1CN(C)C)CCC(c1ccccc1)O3 (racemic) |  |  |  | 20%

IC50 (Gastric gland) | pIC50 [3] | pKa [5] | logD [6] | Structure (SMILES) | ED50 (Rattus norvegicus [1]) | Activity (Rattus norvegicus [2]) | Activity (Gastric gland) | Activity (Rattus norvegicus [4])
 | 6.2 | 3.2 | 3.2 | CC#CC(=O)c1c(C)nc2c3c(c(C(=O)N(C)C)cn12)CCC(c1ccccc1)O3 (racemic) |  |  | inactive | 43%
12600 nM | 4.9 | 4.68 | 3.2 | Cc1nc2c3c(c(C(=O)N(C)C)cn2c1Br)CCC(c1ccccc1)O3 (racemic) | 1 µmol/kg |  |  | 
 | 5.3 | 6.44 | 1.53 | Cc1nc2c3c(c(C(=O)N4CCNCC4)cn2c1C)CCC(c1ccccc1)O3 (racemic) |  |  | inactive | 36%
631 nM | 5.9 | 6.78 | 2.8 | Cc1nc2c3c(c(C(=O)N(C)C)cn2c1C)CCC(c1ccccc1F)O3 (racemic) |  |  |  | 73%
1000 nM | 6 | 6.69 | 3.22 | Cc1nc2c3c(c(C(=O)NC4CC4)cn2c1C)CCC(c1ccccc1)O3 (racemic) |  |  |  | 82%
794 nM | 5.2 | 6.75 | 3.2 | CCN(CC)C(=O)c1cn2c(C)c(C)nc2c2c1CCC(c1ccccc1)O2 (racemic) |  |  |  | 23%
200 nM | > 6 | 6.57 | 4.3 | CCOc1ccc(NC(=O)c2cn3c(C)c(C)nc3c3c2CCC(c2ccccc2)O3)cc1 (racemic) |  |  |  | 33%
316 nM | 6.9 | 7.73 | 3.5 | Cc1nc2c3c(ccn2c1C)CCC(c1ccccc1)O3 (racemic) |  |  |  | 26%
631 nM | 5.3 | 6.64 | 2.05 | Cc1nc2c3c(c(C(=O)N(C)C)cn2c1C)CCC(c1cccs1)O3 (racemic) |  |  |  | 46%
398 nM | 5.3 | 6.63 | 2.9 | Cc1nc2c3c(c(C(=O)N4CC4)cn2c1C)CCC(c1ccccc1)O3 (racemic) |  |  |  | 35%
398 nM | 6.2 | 6.64 | 2.6 | Cc1nc2c3c(c(C(=O)N4CCC4)cn2c1C)CCC(c1ccccc1)O3 (racemic) |  |  |  | 75%
31600 nM | 5.6 | 5.86 | 1.52 | Cc1nc2c3c(c(C(=O)N(C)C)cn2c1CO)CCC(c1ccccc1)O3 (racemic) |  |  |  | 55%
200 nM | 6.2 | 6.74 | 2.76 | Cc1ccccc1C1CCc2c(C(=O)N(C)C)cn3c(C)c(C)nc3c2O1 (racemic) | 0.4 µmol/kg |  |  | 
398 nM | 6.2 | 6.74 | 2.78 | Cc1nc2c3c(c(C(=O)N(C)C)cn2c1C)CCC(c1ccc(F)cc1)O3 (racemic) | 0.35 µmol/kg |  |  | 
398 nM | 5.2 | 6.68 | 3.76 | Cc1nc2c3c(c(C(=O)NC4CCC4)cn2c1C)CCC(c1ccccc1)O3 (racemic) |  |  |  | 26%
251 nM | 5.5 | 6.59 | 5 | Cc1nc2c3c(c(C(=O)Nc4ccccc4)cn2c1C)CCC(c1ccccc1)O3 (racemic) | 0.3 µmol/kg |  |  | 
 | < 4 | 5.58 | 2.5 | CC#CC(O)c1c(C)nc2c3c(c(C(=O)N(C)C)cn12)CCC(c1ccccc1)O3 (racemic) |  |  |  | 22%
316 nM | 5.8 | 6.73 | 2.83 | Cc1nc2c3c(c(C(=O)N4CCCC4)cn2c1C)CCC(c1ccccc1)O3 (racemic) |  |  |  | 47%
2510 nM | 5.9 | 6.52 | 2.53 | Cc1nc2c3c(c(C(N)=O)cn2c1C)CCC(c1ccccc1)O3 (racemic) | 0.8 µmol/kg |  |  | 
501 nM | 5.8 | 7.15 | 2.83 | Cc1nc2c3c(c(C(=O)N(C)C)cn2c1C)CCC(c1ccccc1)O3 (racemic) | 0.5 µmol/kg |  |  | 
1000 nM | 5.6 | 6.74 | 2.8 | CNC(=O)c1cn2c(C)c(C)nc2c2c1CCC(c1ccccc1)O2 (racemic) | 0.6 µmol/kg |  |  | 
398 nM | 5.8 | 6.49 | 2.6 | CON(C)C(=O)c1cn2c(C)c(C)nc2c2c1CCC(c1ccccc1)O2 (racemic) | 0.4 µmol/kg |  |  | 
794 nM | 6 |  |  | Cc1nc2c3c(c(C4=NCCO4)cn2c1C)CCC(c1ccccc1)O3 (racemic) | 2 µmol/kg |  |  | 
 | < 4 | 3.73 | 2.55 | CC(=O)c1c(C)nc2c3c(c(C(=O)N(C)C)cn12)CCC(c1ccccc1)O3 (racemic) |  |  | inactive | 55%
